The record followed here is ChEMBL document CHEMBL4513216, “Probing the Open Global Health Chemical Diversity Library for Multistage-Active Starting Points for Next-Generation Antimalarials” (ACS Infect Dis, 2020).

The data set in a line: Toxicity liver stage against HepG2, at 10uM. The data set is classed as cell-based. Further details: test concentration 10 uM, cell line HepG2-A16-CD81EGFP. As to conditions: human, HepG2-A16-CD81EGFP cells; read-out: INHIBITION
A digest of the protocol: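 Uninfected HepG2-A16-CD81EGFP cells, 3 × 10^3 per well, 1536-well, plated on prespotted compound at 10 μM final, parasite-free screening media added to match infected plates; puromycin 10 μM positive, DMSO 0.5% negative; run in parallel with 48 h PbLuc assay at 37 °C, 5% CO2; viability by CellTiter-Glo luminescence, normalized to controls.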
In the case of `Clc1ccc2oc(C3CCN(Cc4nc(C5CC5)no4)CC3)nc2c1`, the cytotoxicity at 10 µM is -5.15%.

Regarding `Cc1ccc(N2CCC3(CCN(C(N)=O)CC3)CC2)nn1`, the cytotoxicity at 10 µM worked out at 1.62%.

For `O=C(NCCc1cnccn1)c1ccc(S(=O)(=O)NC2CCC2)cc1`, the cytotoxicity at 10 µM is 7.63%.

Regarding `Cc1nc(CC(=O)N2CCCC2c2nc(-c3ccccc3)no2)cs1` (configuration not stated), the cytotoxicity at 10 µM amounted to 7.01%.

Consider `CC(CCN1CCCC1=O)NCc1cnc(C2CCC2)s1` (configuration not stated), for which the cytotoxicity at 10 µM was -0.743%.

Regarding `Cc1cc2cccc(NC(=O)N3CC[C@H]4CC[C@@H](C3)N4C)c2o1`, the cytotoxicity at 10 µM worked out at 7.89%.

As to `CN(CCCC1CCCO1)S(=O)(=O)NCc1ccccc1` (configuration not stated), the cytotoxicity at 10 µM came to 2.2%.

Turning to `CNC(=O)c1cccnc1NCCOc1ccccc1`, the cytotoxicity at 10 µM is -4%.

Turning to `CCN(CC)C(=O)CSc1sc2c(O)cc(=O)[nH]c2c1C(N)=O`, the cytotoxicity at 10 µM amounted to 0.488%.

Regarding `O=C(CCNC(=O)NC1CCN(C2CC2)CC1)NCc1ccccc1`, the cytotoxicity at 10 µM was -0.769%.

Take `O=C(Cc1ccc(F)cc1F)NCC(=O)Nc1ccccn1`: the cytotoxicity at 10 µM was found to be 3.24%.

With `O=C1CC(N(C(=O)c2ccc(Oc3ccccc3)cc2)C2CC2)C(=O)N1` (configuration not stated), the cytotoxicity at 10 µM is -2.94%.

`Cn1ncc(N2CCC(CNC(=O)[C@@H](N)C3CCCCC3)CC2)cc1=O`: the cytotoxicity at 10 µM is 12.7%.

Consider `CC(NC(=O)c1ccc(=O)n(C)c1)c1ccc(OCC2CC2)c(F)c1` (configuration not stated), for which the cytotoxicity at 10 µM came to 9.8%.

`CC[C@@H](c1ccccc1)n1c(CCN)n[nH]c1=O`: the cytotoxicity at 10 µM was 5.33%.

As to `Cc1cnc(-n2cnnc2)c(-c2cccc3c2CCNC3)c1`, the cytotoxicity at 10 µM was 17.7%.

In the case of `COCCNC(=O)c1cccnc1Sc1cc(OC)ccc1OC`, the cytotoxicity at 10 µM turned out to be 0.734%.

Turning to `COCCN(Cc1cccnc1)c1nc(C)nc2oc(C)nc12`, the cytotoxicity at 10 µM is -44.1%.

As for `CCN(Cc1ccccc1)C(=O)CN1CCOC(Cn2cncn2)C1` (configuration not stated), the cytotoxicity at 10 µM is -6.31%.

`Cc1cnn(C2(C(=O)O)CCN(Cc3oc4ccccc4c3C)CC2)c1`: the cytotoxicity at 10 µM is -5.87%.

Consider `CNC(=O)c1cccc(NC(=O)CN2CCN(S(C)(=O)=O)CC2)c1`, for which the cytotoxicity at 10 µM turned out to be 1.82%.

Turning to `CCn1c(C(=O)N2CCN(CC(C)O)CC2)cc2ccccc21` (configuration not stated), the cytotoxicity at 10 µM was -8.96%.

For `Cc1ccc(S(=O)(=O)N2CC(C)Oc3ncccc32)c(F)c1` (configuration not stated), the cytotoxicity at 10 µM was found to be 3.43%.

Regarding `O=C(CNC(=O)c1ccc2c(c1)CCC2)NCCNc1ncccn1`, the cytotoxicity at 10 µM is -6.5%.

With `CCN(CC)C(CNC(=O)c1ccc(S(C)(=O)=O)cc1)c1ccco1` (configuration not stated), the cytotoxicity at 10 µM is -0.00646%.

As to `NC(=O)[C@@H]1Cc2ccccc2CN1S(=O)(=O)N1CCCCC1`, the cytotoxicity at 10 µM turned out to be 3.33%.

As for `Cc1nc(-c2nnc[nH]2)sc1C(=O)N(Cc1cccnc1)C1CC1`, the cytotoxicity at 10 µM was -5.79%.

As to `CN1CCC(N(C)C(=O)CSc2ccc(F)c(F)c2)C1=O` (configuration not stated), the cytotoxicity at 10 µM was -5.89%.

Turning to `COCC(=O)N1CCCC(C(=O)c2cnn(-c3ccc(F)cc3)c2N)C1` (configuration not stated), the cytotoxicity at 10 µM turned out to be 9.71%.

Take `O=C(c1cccc(Cl)c1)C1CCCN(c2nnc(C3CCC3)o2)C1` (configuration not stated): the cytotoxicity at 10 µM is 0.409%.

For the compound `Cc1nccn1CCC(=O)N1CCC2(CCC(=O)N(CC3CC3)C2)CC1`, the cytotoxicity at 10 µM is -8.46%.

For `COc1ccc(C(=O)N(Cc2cnn(C)c2)C(C)C)cc1OC(F)F`, the cytotoxicity at 10 µM is -5.17%.

With `CC(C(=O)N1CCCCC1)N1CCN(c2ncc(Cl)cn2)CC1` (configuration not stated), the cytotoxicity at 10 µM was -4.79%.

As for `CCCS(=O)(=O)N1C[C@@H](c2nc(C)no2)C[C@H]2OCC[C@H]21`, the cytotoxicity at 10 µM is -130%.

As for `CCN(CC)C(=O)c1ccc(Cl)c(NC(=O)c2cc(C(C)C)on2)c1`, the cytotoxicity at 10 µM was found to be 6.9%.

For the compound `CCCc1cc(N2CCC(NC3CCS(=O)(=O)C3)CC2)nc(C)n1` (configuration not stated), the cytotoxicity at 10 µM was -6.65%.

`O=C(NC1CCC1)c1n[nH]c2c1CNCC2`: the cytotoxicity at 10 µM is 1.67%.

`CN(C)C(=O)c1sc2ncccc2c1C1CNCCO1` (configuration not stated): the cytotoxicity at 10 µM came out at 2.35%.

Regarding `c1ncn(CC2CCCN2Cc2cn3ccsc3n2)n1` (configuration not stated), the cytotoxicity at 10 µM is -10.1%.

For the compound `Cc1cc(NC(=O)Cn2ccc(-c3ccc4c(c3)OCO4)n2)n(C)n1`, the cytotoxicity at 10 µM is 6.28%.

`CC(C)(C)NC(=O)c1cnc(C(C)(C)C)s1`: the cytotoxicity at 10 µM was found to be 3.72%.

In the case of `CSc1ncc(C(=O)NCc2cc3n(n2)CCCN(CC(C)C)C3)cn1`, the cytotoxicity at 10 µM worked out at 5.89%.

As for `O=C(c1cc[nH]n1)N1CCC(Nc2cccnn2)CC1`, the cytotoxicity at 10 µM is -0.529%.

For the compound `O=C(NCCNc1ncccn1)C1CCN(C(=O)C2CC2)CC1`, the cytotoxicity at 10 µM is -3.02%.

Regarding `CN(C)c1cccc(C(=O)Nc2cnn(Cc3ccncc3)c2)c1`, the cytotoxicity at 10 µM is -9.19%.

Consider `Cc1noc(C)c1CN1C(=O)[C@@H]2CC[C@H]1CN(Cc1cccc(O)c1)C2`, for which the cytotoxicity at 10 µM is 4.42%.

Regarding `Cc1cc(C)cc(NC(=O)CC2CN(Cc3ccccc3)CCO2)c1` (configuration not stated), the cytotoxicity at 10 µM is -8.46%.

Consider `O=C(c1cncs1)N1CCC(Cc2cnc3[nH]ccc3c2)CC1`, for which the cytotoxicity at 10 µM was -3.94%.

Consider `N#CCCCOc1cccnc1NC(=O)Cc1ccccc1F`, for which the cytotoxicity at 10 µM is -2.27%.

As to `c1cnnc(N2CCCC2CNCc2cscn2)c1` (configuration not stated), the cytotoxicity at 10 µM is -5.78%.

On to `Cn1ncc2c(N3CC(N4CCCCC4)C3)nc(-c3ccncc3)nc21`, for which the cytotoxicity at 10 µM was 5.18%.

`Cc1ccc(N2CCCN(C(=O)c3c(C)oc(C)c3C)CC2)nn1`: the cytotoxicity at 10 µM stood at 5.46%.

Take `NC(=O)c1cncc(-n2ccc(-c3cnccn3)n2)c1`: the cytotoxicity at 10 µM was -11.9%.

Turning to `COc1ccc(N2CCCC3(C2)CN(c2nncs2)CCO3)cc1` (configuration not stated), the cytotoxicity at 10 µM came out at 4.17%.

With `O=C(NCCn1nc2ccccn2c1=O)c1scnc1Cl`, the cytotoxicity at 10 µM was -13.9%.

Turning to `Fc1ccc(-c2noc3c2CN(CC2CC2)CC3)cc1F`, the cytotoxicity at 10 µM is -6.39%.

In the case of `COCC(O)CNc1cncc(Br)c1` (configuration not stated), the cytotoxicity at 10 µM is -2.52%.

For `CCC1COCCN1C(=O)NCc1cccc(-c2cnn(C)c2)c1` (configuration not stated), the cytotoxicity at 10 µM was -1.62%.

Take `Fc1ccc(N2CCOC(Cc3cccnc3)C2)cc1` (configuration not stated): the cytotoxicity at 10 µM is -16.3%.

On to `Cc1nc2c(c(Nc3ccccn3)n1)CN(S(C)(=O)=O)CC2`, for which the cytotoxicity at 10 µM was 11.1%.

In the case of `CCN1C[C@@H]2[C@@H](OC)CCN(S(=O)(=O)c3ccccc3)[C@@H]2C1`, the cytotoxicity at 10 µM was -2.7%.

Turning to `Cc1cc(C(N)=O)ccc1NC(=O)c1nc(N2CCCC2)ncc1Cl`, the cytotoxicity at 10 µM is -8.94%.

Consider `CS(=O)(=O)CCNCc1ccc(OCc2cscn2)cc1`, for which the cytotoxicity at 10 µM was -136%.

With `Cc1noc(NC(=O)c2ccc(OC(F)(F)F)cc2)n1`, the cytotoxicity at 10 µM was found to be 33.5%.

For `CC(C)CN(C)c1ccc(C(=O)N2CCCC2c2cnn(C)c2)cn1` (configuration not stated), the cytotoxicity at 10 µM was -6.95%.

For `Cc1nccc(CNC(=O)NCCOc2ccc(F)c(F)c2)n1`, the cytotoxicity at 10 µM was -17%.

Take `Cc1noc([C@H]2C[C@H]3OCC[C@H]3N(Cc3ccc(F)cc3)C2)n1`: the cytotoxicity at 10 µM is -76.4%.

Take `Cc1nc(C2(O)CCCNCC2)sc1CCOc1ccc(Cl)cc1` (configuration not stated): the cytotoxicity at 10 µM came out at 12.7%.

With `c1cncc(C2COC3(CCN(Cc4cccs4)CC3)C2)c1` (configuration not stated), the cytotoxicity at 10 µM is -0.697%.

With `O=S1(=O)CCC(n2nc(Cc3cccs3)nc2-c2cnccn2)C1` (configuration not stated), the cytotoxicity at 10 µM is -6.33%.

In the case of `CCc1ncc2c(n1)CN(C(=O)Cc1cc(OC)cc(OC)c1)C2`, the cytotoxicity at 10 µM came out at 2.78%.

As to `c1cnnc(N2CCCC2CNCc2cc[nH]n2)c1` (configuration not stated), the cytotoxicity at 10 µM was -0.807%.

For the compound `COc1ncc(C(=O)NCc2ccc(Br)cc2)cn1`, the cytotoxicity at 10 µM turned out to be 48.6%.

In the case of `COC(=O)C1CCN(C(=O)NCC(C)Cc2cccs2)CC1` (configuration not stated), the cytotoxicity at 10 µM was -7.33%.

As to `Cc1cccc(CNCC2COC3(CCCCC3)O2)c1C` (configuration not stated), the cytotoxicity at 10 µM was -139%.

As for `COCCN1C[C@@H](c2ccccc2)[C@@]2(CCN(CC(=O)N(C)C)C2=O)C1`, the cytotoxicity at 10 µM was 3.11%.

Regarding `O=C(O)CCn1ccc(=O)c2cc(F)ccc21`, the cytotoxicity at 10 µM is 1.09%.

Take `CN1CCC(CNC(=O)c2ccc3cccc(Cl)c3n2)C1` (configuration not stated): the cytotoxicity at 10 µM was -8.93%.

Regarding `CCS(=O)(=O)c1ccc(N2CCC(NC(=O)c3cnn(C)c3)CC2)cc1`, the cytotoxicity at 10 µM is -1.69%.

As for `Cc1ccc(N2CCCN(C(=O)c3n[nH]c4c3CCC4)CC2)nn1`, the cytotoxicity at 10 µM came to 3.81%.

For the compound `CC(C)Oc1ccc(CSc2nnc(CN3CCCC3=O)o2)cc1`, the cytotoxicity at 10 µM was -1.71%.

Turning to `NC(=O)C1(CCCc2ccccn2)CCCN(Cc2ccncc2)C1` (configuration not stated), the cytotoxicity at 10 µM was -4.8%.

As for `Cc1cnn(CC2CN(c3ncnc4ccsc34)CCO2)c1` (configuration not stated), the cytotoxicity at 10 µM turned out to be 53.2%.

In the case of `COC(=O)CCC(=O)NC1CCCc2cc(OC(F)F)ccc21` (configuration not stated), the cytotoxicity at 10 µM is -4.52%.

Regarding `O=C(c1cc2c(s1)CCC2)N1CCCC1Cn1cccn1` (configuration not stated), the cytotoxicity at 10 µM is -3.12%.

In the case of `Cc1oncc1C(=O)N1CC[C@H]2C[C@H](c3ccncn3)O[C@@H]2C1`, the cytotoxicity at 10 µM was -67.4%.

In the case of `CCc1ccc(C(=O)NCc2ccnc(C)n2)cc1`, the cytotoxicity at 10 µM was -4.91%.

As to `COCC(=O)N1Cc2cnc(Cc3ccc(OC)cc3)nc2C1`, the cytotoxicity at 10 µM is -15.8%.

As for `COc1ccccc1C1(C(=O)N2CCCC(c3cc(C)[nH]n3)C2)CC1` (configuration not stated), the cytotoxicity at 10 µM was -16.7%.

For `Cc1cccc(N2CCN(S(=O)(=O)CCN)CC2)c1`, the cytotoxicity at 10 µM is 0.0723%.

On to `COC1CCCN(C(=O)c2sc(CC(C)C)nc2C)C1` (configuration not stated), for which the cytotoxicity at 10 µM turned out to be 10.9%.

With `Cn1ccc(C(=O)N2CCCC(n3cncn3)C2)cc1=O` (configuration not stated), the cytotoxicity at 10 µM is -2.43%.

`CCc1cccc(C)c1NC(=O)C1CC(=O)N(Cc2ccccn2)C1` (configuration not stated): the cytotoxicity at 10 µM came out at 1.09%.

In the case of `CCOC(=O)c1coc(N2CCN(Cc3cc(C)cc(C)c3)C(=O)C2)n1`, the cytotoxicity at 10 µM was 4.24%.

On to `COCCNC(=O)N1CCCC1COc1ccccc1` (configuration not stated), for which the cytotoxicity at 10 µM turned out to be 2.04%.

For the compound `COc1cc(N2C[C@H](C(=O)N3CCCC3)[C@@H]3CCO[C@@H]3C2)ncn1`, the cytotoxicity at 10 µM was -0.211%.

For the compound `N#Cc1ccccc1CN1CCCCC1Cn1cncn1` (configuration not stated), the cytotoxicity at 10 µM is -4.13%.
